# How the values were obtained:
# BT-549 cells = assay: Tumor cell migration, BT-549; format: cell-based, human; conditions: 1-100 μM
# Outline: (§1)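 Chemotactic migration toward FBS was measured in a modified Boyden chamber across a range of test compound concentrations. IC50 was derived from the concentration–response data. Results are mean ± SEM (N ≥ 3).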
# MDA-MB-231 cells (CXCR4) = assay: SDF-1α mediated cell migration, MDA-MB-231; format: cell-based, human; conditions: SDF-1α as chemoattractant; up to 100 μM
# GIV binding to Gαi3 = GIV binding to Gαi3 (Rattus norvegicus, UniProt P08753); assay: Fluorescence polarization
# MDA-MB-231 cells [1] = format: cell-based, human
# MCF-10A cells [2] = assay: Cell viability assay, MCF-10A; format: cell-based, human; conditions: 100 μM, 24 h
# Outline: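 Single-concentration viability screen at 100 μM in MCF-10A cells, run alongside MDA-MB-231 and MCF-7. Values are the mean of N = 3.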
# [3] = test system: Akt phosphorylation at S473 in HeLa cells; assay: EGF-stimulated Akt activation; format: cell-based, human; conditions: EGF 50 nM, 5 min
# Outline: (§2)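 Cells were preincubated with a range of test compound concentrations, then stimulated with EGF for 5 min (1.6 nM for MDA-MB-231, 50 nM for HeLa). Cells were then lysed and Akt activation was read by immunoblotting.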
# MCF-10A cells [4] = assay: Matrigel cultures, MCF-10A; format: cell-based, human; conditions: 100 μM
# [5] = Hydrolytic processing of IGGi-11me by cytosolic fraction of MDA-MB-231 cells; format: in vitro ADME, human; conditions: 2 hours, 37 °C
# MDA-MB-231 cells [6] = assay: Cell viability assay; format: cell-based, human; conditions: up to 100 μM, 24 h
# Outline: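 Cell viability was measured after 24 h incubation with test compound at indicated concentrations. IC50 was derived from the concentration-response data. Mean ± SEM, N ≥ 3.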
# [7] = test system: Akt activation in GIV-depleted cells (shGIV); assay: EGF-stimulated Akt activation in GIV-depleted cells; format: cell-based, human; conditions: 100 μM
# Outline: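 GIV-depleted (shGIV) and control (shControl) cells were handled the same way: preincubation with test compound, EGF stimulation for 5 min, lysis, then immunoblotting for Akt activation.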
# [8] = test system: GIV-depleted (shGIV) MDA-MB-231 cells; assay: Tumor cell migration, GIV-depleted MDA-MB-231; format: cell-based, human; conditions: 100 μM
# Outline: (§3)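 GIV-depleted (shGIV) and matched control (shControl) cells were run side by side in a modified Boyden-chamber assay of chemotactic migration toward FBS with test compound. Results are mean ± SEM (N ≥ 3).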
# Hs578T cells = assay: Tumor cell migration, Hs578T; format: cell-based, human; conditions: 1-100 μM
# Outline: as §1
# Stability in plasma = format: in vitro ADME; conditions: preliminary results
# MDA-MB-231 cells [9] = assay: Matrigel cultures, MDA-MB-231; format: cell-based, human; conditions: 100 μM for 2 days, culture 7 days
# [10] = test system: GIV-depleted (shGIV) HeLa cells; assay: Tumor cell migration, GIV-depleted HeLa; format: cell-based, human
# Outline: as §3
# MDA-MB-231 cells [11] = assay: Growth of pretreated MDA-MB-231 cells on plastic dishes; format: cell-based, human; conditions: cells treated overnight with 100 μM
# [12] = test system: endogenous β-adrenergic receptors (cAMP via Gαs); assay: Luminescence-based cAMP; format: cell-based, human; conditions: 100 μM; isoproterenol 100 nM; HEK293T
# Outline: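 HEK293T cells expressing the Glosensor luminescent cAMP sensor plus α2A-AR or GABA_BR were pretreated with test compound (100 μM) or DMSO. They were then stimulated with isoproterenol (100 nM), with or without prestimulation by brimonidine (1 μM) or GABA (100 μM). Luminescence was recorded. Mean ± SEM, N ≥ 3; ANOVA.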
# [13] = test system: Akt phosphorylation at S473 in MDA-MB-231 cells; assay: EGF-stimulated Akt activation; format: cell-based, human
# Outline: as §2
# [14] = test system: Akt activation upon stimulation of the GPCR CXCR4 in MDA-MB-231 cells; assay: SDF-1α-stimulated Akt activation; format: cell-based, human; conditions: SDF-1α 100 ng/mL, 10 min; IGGi-11me 100 μM; PTX 100 ng/mL
# GIV–Gαi3 binding = GIV–Gαi3 binding (Rattus norvegicus, UniProt P08753); conditions: cell-free systems; cited from earlier work
# Sequence of GIV–Gαi3 binding (P08753 whole entry): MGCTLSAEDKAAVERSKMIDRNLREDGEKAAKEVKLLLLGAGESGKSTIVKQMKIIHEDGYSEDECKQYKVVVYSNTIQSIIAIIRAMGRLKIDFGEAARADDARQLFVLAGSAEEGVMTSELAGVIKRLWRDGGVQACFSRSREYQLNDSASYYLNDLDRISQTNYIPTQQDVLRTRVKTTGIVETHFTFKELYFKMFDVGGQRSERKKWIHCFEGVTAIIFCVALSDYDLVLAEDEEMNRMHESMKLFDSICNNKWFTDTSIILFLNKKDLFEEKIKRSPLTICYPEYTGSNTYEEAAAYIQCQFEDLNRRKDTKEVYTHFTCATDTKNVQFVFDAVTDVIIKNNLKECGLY
# Sequence of GIV binding to Gαi3 (P08753 whole entry): as above
compound,measurement,setting,value
COC(=O)CCCN(C)S(=O)(=O)c1ccc2c(c1)Cc1cc(S(=O)(=O)N(C)CCCC(=O)OC)ccc1-2 [IGGi-11me],inhibition of BT-549 cell migration,BT-549 cells,potency similar to that seen for MDA-MB-231 cells
same,MDA-MB-231 cell migration toward SDF-1α,MDA-MB-231 cells (CXCR4),did not affect MDA-MB-231 cell migration
same,"potency as inhibitor of GIV–Gαi3 binding relative to IGGi-11, FP",GIV binding to Gαi3,lower potency compared to IGGi-11
same,"inhibition of MDA-MB-231 cell migration, dose dependence","MDA-MB-231 cells [1]; FBS as chemoattractant, 1-100 μM, preincubation",efficiently reduced their ability to migrate
same,potency on migration of MDA-MB-231 relative to MCF-7,MDA-MB-231 cells [1]; GIV^High vs GIV^Low,approximately four times more potent
same,viability of MCF-10A cells,MCF-10A cells [2],did not affect the viability
same,"EGF-stimulated phosphorylation of Akt at S473, HeLa",[3],"reduced, in a dose-dependent manner, the phosphorylation of Akt at S473"
same,growth of MCF-10A cells in Matrigel cultures,MCF-10A cells [4],did not affect the growth of nontransformed MCF-10A breast cells in Matrigel cultures
same,conversion to IGGi-11 by cellular esterases,[5],converted to IGGi-11 by esterases present in the cytosol of MDA-MB-231 cells
same,viability of MDA-MB-231 cells,MDA-MB-231 cells [6],did not affect the viability
same,EGF-stimulated Akt activation in GIV-depleted cells,[7],failed to further reduce Akt activation in GIV-depleted cells
same,cell migration of GIV-depleted MDA-MB-231 cells,[8],had no effect on MDA-MB-231 cell migration upon GIV depletion
same,inhibition of Hs578T cell migration,Hs578T cells,potency similar to that seen for MDA-MB-231 cells
same,stability in plasma,Stability in plasma,rapidly degraded in plasma
same,growth of MDA-MB-231 cells in Matrigel cultures,MDA-MB-231 cells [9],overall reduction of cell growth
same,cell migration of GIV-depleted HeLa cells,[10],inhibition of tumor cell migration is lost upon depletion of GIV
same,growth of pretreated MDA-MB-231 cells on plastic dishes,MDA-MB-231 cells [11],had no effect
same,cAMP response to isoproterenol in the absence of Gi-mediated regulation,[12],had no effect
same,"EGF-stimulated phosphorylation of Akt at S473, MDA-MB-231","[13]; EGF 1.6 nM, 5 min, PTX 100 ng/mL","reduced, in a dose-dependent manner, the phosphorylation of Akt at S473"
same,total amount of GIV or Gαi,[13]; immunoblot,did not change the total amount of GIV or Gαi
same,"SDF-1α-stimulated Akt activation, MDA-MB-231",[14],does not block Akt activation
O=C(Nc1cccc(C(=O)Nc2ccc(S(=O)(=O)O)c3cc(S(=O)(=O)O)cc(S(=O)(=O)O)c23)c1)Nc1cccc(C(=O)Nc2ccc(S(=O)(=O)O)c3cc(S(=O)(=O)O)cc(S(=O)(=O)O)c23)c1 [NF023],disruption of the GIV–Gαi interaction,GIV–Gαi3 binding,disrupts the GIV–Gαi interaction

# — paper PMC10160980 (Proceedings of the National Academy of Sciences of the …, 2023)
